Experimental data reported in ChEMBL document CHEMBL1157219, “Chalcones and other compounds from the exudates of Angelica keiskei and their cancer chemopreventive effects” (J Nat Prod, 2006).

Legend:
[1] = Inhibition of TPA-induced EBV-early antigen activation in human Raji cells; type: cell-based, human gammaherpesvirus 4
In short: (§1)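 Raji cells incubated 48 h at 37 °C in medium with n-butyric acid (4 mM), TPA (32 pmol) and test compound at molar ratios to TPA (1000, 500, 100). Smears were stained for EBV-EA by indirect immunofluorescence. Induction is given as % of TPA-alone control (100%).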

Raji [2] = test: Inhibition of TPA-induced EBV-early antigen activation in human Raji cells at 100 molar ratio relative to TPA; type: cell-based; design: scale not given: the % may be the effect or the level left; details: human gammaherpesvirus 4; in short: as §1
Raji [3] = test: Inhibition of TPA-induced EBV-early antigen activation in human Raji cells at 500 molar ratio relative to TPA; type: cell-based; design: scale not given: the % may be the effect or the level left; details: human gammaherpesvirus 4; in short: as §1
Raji [4] = test: Inhibition of TPA-induced EBV-early antigen activation in human Raji cells at 10 molar ratio relative to TPA; type: cell-based; design: scale not given: the % may be the effect or the level left; details: human gammaherpesvirus 4
[5] = Cytotoxicity against human Raji cells assessed as cell viability at 1000 molar ratio; type: cell-based; details: read-out: Activity
In short: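 Raji cell viability was recorded as a percentage in the EBV-EA setup: 48 h at 37 °C with n-butyric acid (4 mM), TPA (32 pmol) and compound at 32 nmol (1000:1 molar ratio to TPA).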

Raji [6] = test: Inhibition of TPA-induced EBV-early antigen activation in human Raji cells at 1000 molar ratio relative to TPA; type: cell-based; design: scale not given: the % may be the effect or the level left; details: human gammaherpesvirus 4; in short: as §1
[7] = Scavenging activity against (+/-)-(E)-methyl-2-[(E)-hydroxyimino]-5-nitro-6-methoxy-3-hexemide-induced NO generation in human Chang liver cells; type: functional
In short: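 Human Chang liver cells (5 × 10^5/mL) were cultured in MEM Eagle medium for 3 days. Samples (350 nmol) were added 1 min before NOR 1 (350 nmol), then incubated 1 h in a CO2 incubator. Transformed cells were counted under light microscopy (×100, >250 cells). The inhibitory ratio is transformed % with NOR 1 alone divided by transformed % with NOR 1 plus sample, with NOR 1 taken as 1.0.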

Mus musculus [8] = organism: Mus musculus; test: Inhibition of tumor promotion in mouse assessed as papilloma bearing mouse after 20 weeks; type: functional
In short: (§2)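 Two-stage mouse skin carcinogenesis using DMBA and TPA as promoter. Groups were 15 mice housed five per cage with water ad libitum. The percentage of papilloma-bearing mice was scored at 10 and 20 weeks of promotion in treated versus untreated groups.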

Mus musculus [9] = organism: Mus musculus; test: Inhibition of tumor promotion in mouse assessed as papilloma bearing mouse after 10 weeks; type: functional; in short: as §2

IC50 [1] [molar ratio]	Compound	Activity (Raji [2]) [%]	Activity (Raji [3]) [%]	Activity (Raji [4]) [%]	viability at 1000 molar ratio [5] [%]	Activity (Raji [6]) [%]	Ratio [7]	inhibition (INH) (Mus musculus [8]) [%]	inhibition (INH) (Mus musculus [9]) [%]
578	COc1ccc(C(=O)/C=C/c2ccc(O)cc2)c2c1CCC(C)(C)O2 [DEOXYXANTHOANGELOL H]	85.2	60.5	100	60	32.1	1.5		
215	CC(C)=CCC/C(C)=C/Cc1c(O)cc(O)c2c1O[C@H](c1ccc(O)cc1)CC2=O [SOPHORAFLAVANONE A]	56.4	18.5	89.3	70	0	2.1		
563	COc1ccc(C(=O)CCc2ccc(O)cc2)c2c1CCC(C)(C)O2 [DEOXYDIHYDROXANTHOANGELOL H]	81.6	56.7	100	60	27.4	1.6		
583	CC1(C)CCc2c(ccc(C(=O)/C=C/c3ccc(O)cc3)c2O)O1 [DORSMANNIN A]	86	61.7	100	60	34.2	1.9		
482	CC1=C(/C=C/C(C)=C/C=C/C(C)=C/C(=O)O)C(C)(C)CCC1 [TRETINOIN]	76.3	49.3	100	60	15.3			
572	CC1(C)[C@@H](O[C@H]2O[C@H](C(=O)O)[C@@H](O)[C@H](O)[C@H]2O[C@@H]2O[C@H](C(=O)O)[C@@H](O)[C@H](O)[C@H]2O)CC[C@]2(C)[C@H]3C(=O)C=C4[C@@H]5C[C@@](C)(C(=O)O)CC[C@]5(C)CC[C@@]4(C)[C@]3(C)CC[C@@H]12 [GLYCYRRHIZIN]	83.3	63.3	100	> 80	27.4	2.2		
	CC1(C)N([O])C(c2ccc(C(=O)O)cc2)=[N+]([O-])C1(C)C						8		
230	COc1cc(O)c2c(c1CC=C(C)C)O[C@H](c1ccc(O)cc1)CC2=O [MUNDULEAFLAVANONE B]	66.7	24.9	90.3	70	0	2.3		
320	CC(C)=CCc1c(O)ccc(C(=O)/C=C/c2ccc(O)cc2)c1O [ISOBAVACHALCONE]	63	26.3	98.4	60	0	2	80	20
273	CC(C)=CCCC1(C)CCc2c(O)ccc(C(=O)/C=C/c3ccc(O)cc3)c2O1 (stereo not given)	64.7	20.3	87.3	70	0	2.4		
264	CC(C)=CCCC(C)(O)CCc1c(O)ccc(C(=O)/C=C/c2ccc(O)cc2)c1O (stereo not given) [XANTHOANGELOL J]	66.8	12.5	90.2	70	0	2.4		
490	COc1c2occc2cc2ccc(=O)oc12 [METHOXSALEN]	83.1	55.2	100	60	14.2	1.3		
486	COc1c2ccoc2c(OC)c2oc(=O)ccc12 [ISOPIMPINELLIN]	81.5	57.4	100	60	12.1	1.4		
290	CC(C)=CCc1c(O)ccc2ccc(=O)oc12 [OSTHENOL]	69.8	30.1	90.6	70	0	2		

Compound	IC50 [1] [molar ratio]	Activity (Raji [2]) [%]	Activity (Raji [3]) [%]	Activity (Raji [4]) [%]	viability at 1000 molar ratio [5] [%]	Activity (Raji [6]) [%]	Ratio [7]	inhibition (INH) (Mus musculus [8]) [%]	inhibition (INH) (Mus musculus [9]) [%]
C=C[C@@H](O)C#CC#C[C@@H](O)/C=C\CCCCCCCCOC(C)=O	511	81.4	53.1	100	60	18.7	1.2		
